The values that follow come from ChEMBL document CHEMBL4725347, “Discovery of a Monoiodo Aza-BODIPY Near-Infrared Photosensitizer: in vitro and in vivo Evaluation for Photodynamic Therapy” (J Med Chem, 2020).

A word on the IC50: it is the midpoint of a concentration-inhibition curve.

The nature of data set [1]: Dark toxicity in human HeLa cells assessed as reduction in cell viability after 3 hrs by MTT assay. The class given is cell-based. In short, it runs like this:
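Compound was formulated with Cremophor EL/1,2-propanediol in PBS, filtered, and its concentration confirmed by UV-Vis. HeLa cells in DMEM with 10% FBS at 37 °C, 5% CO2 were seeded at 3×10^3 cells/well and adhered overnight. Cells were exposed to graded concentrations for 3 h without light, incubated 24 h, then MTT 0.5 mg/mL for 4 h; formazan dissolved in DMSO, A490 read.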

Data set [2] in a line: Induction of singlet oxygen generation in N,N-dimethylformamide assessed as relative rate of DPBF degradation to MB at 1 uM irradiated with 90 mW/cm2 halogen light. The class given is functional. In short, it runs like this:
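Singlet oxygen generation measured with 1,3-diphenylisobenzofuran (DPBF) as scavenger. The decrease in DPBF absorbance at 411 nm was monitored over time during light irradiation, and the photodegradation rate was calculated.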

Data set [3] in a line: Absorption property of the compound in chloroform assessed as absorption coefficient by UV-visible spectrophotometric method. Format: physicochemical. In short, it runs like this: (§1)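 Electronic absorption spectra recorded by UV-visible spectrophotometry at room temperature. Solvents were chloroform, isopropanol, acetonitrile, DMF, and PBS buffer containing 1% Cremophor EL/1,2-propanediol (10:3, v:v). Chloroform data were referenced to the non-halogenated parent dye.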

Data set [4] is described as follows: Dark toxicity in human SW480 cells assessed as reduction in cell viability after 3 hrs by MTT assay. Format: cell-based. (In general: Formazan colour is commonly taken as a measure of viable cells.)
Data set [5] is described as follows: Emission property of the compound in chloroform assessed as maximum emission wavelength by fluorescence spectrophotometric method. The class given is physicochemical. In short, it runs like this:
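Fluorescence spectrum recorded in chloroform by fluorescence spectrophotometer at room temperature.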

Data set [6] is described as follows: Absorption property of the compound in chloroform assessed as hypsochromic shift by measuring maximum absorption wavelength by UV-visible spectrophotometric method. The class given is physicochemical. The gist of the method: as §1
For the next data set, the system named is SW480. The experiment in a line: Phototoxicity against human SW480 cells assessed as reduction in cell viability preincubated for 3 hrs followed by 54 J/cm2 light irradiation and measured after 24 hrs by MTT assay. Format: functional, cell-based. Particulars: SW480, light or radiation study. The gist of the method:
(§2)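 PS formulated in PBS containing Cremophor EL/1,2-propanediol (10:3, v:v) after THF removal, filtered, with concentration confirmed by UV-Vis. Cells were grown in DMEM with 10% FBS and seeded at 3×10^3 per well overnight. They were incubated with PS for 3 h, irradiated at λ > 590 nm, kept 24 h at 37 °C, then given MTT (0.5 mg/mL, 4 h) with DMSO solubilization and A490 read-out.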

The next data set deals with HeLa. Nature of the data set: Phototoxicity against human HeLa cells assessed as reduction in cell viability preincubated for 3 hrs followed by 54 J/cm2 light irradiation and measured after 24 hrs by MTT assay. The class given is functional, cell-based. Particulars: light or radiation study. In short, it runs like this:
as §2

The nature of data set [7]: Dark toxicity in human MCF7 cells assessed as reduction in cell viability after 3 hrs by MTT assay. The class given is cell-based.
The subject of another data set is MCF7. The experiment in a line: Phototoxicity against human MCF7 cells assessed as reduction in cell viability preincubated for 3 hrs followed by 54 J/cm2 light irradiation and measured after 24 hrs by MTT assay. Format: functional, cell-based. Particulars: MCF7, light or radiation study. In short, it runs like this:
as §2

For the compound `Cc1ccc(C2=[N+]3C(=Nc4c(-c5ccccc5)cc(-c5ccc(C)cc5)n4[B-]3(F)F)C(c3ccccc3)=C2Br)cc1`, the IC50 at 3 h in data set [1], in data set [4] and in data set [7] was over 50 µM in each case. In addition, the fold change (FC) in data set [2] worked out at 0.12. Besides, the Activity is 83600 M⁻¹ cm⁻¹ in [3], 685 nm in data set [5] and 658 nm in [6]. The IC50 with SW480 is over 25 µM; in the data set on HeLa, 7.2 µM; with MCF7, 2.6 µM.
Consider `Cc1ccc(C2=[N+]3C(=Nc4c(-c5ccccc5)c(Br)c(-c5ccc(C)cc5)n4[B-]3(F)F)C(c3ccccc3)=C2Br)cc1`, for which the IC50 at 3 h in data set [1], in [4] and in data set [7] was over 50 µM in each case. For the same compound, the fold change (FC) in [2] worked out at 0.22. For the same compound, the results for the Activity in [3], in data set [5] and in [6] were 79900 M⁻¹ cm⁻¹, 685 nm and 658 nm, respectively. Besides, the IC50 in the data set with SW480 is 16.1 µM; in the data set on HeLa it was 4.3 µM; in the data set on MCF7 it was 1.5 µM.
Consider `Cc1ccc(C2=[N+]3C(=Nc4c(-c5ccccc5)cc(-c5ccc(C)cc5)n4[B-]3(F)F)C(c3ccccc3)=C2I)cc1`, for which the IC50 at 3 h in [1], in [4] and in data set [7] was over 50 µM in each case. Also, in [2], the fold change (FC) came to 0.26. The Activity came to 89600 M⁻¹ cm⁻¹ in data set [3], 690 nm in data set [5] and 659 nm in [6]. The IC50 with SW480 is 12.4 µM; in the data set on HeLa, 2.6 µM; in the data set on MCF7, 1.2 µM.
Regarding `COc1ccc2c(c1)CCc1c(-c3ccccc3)c3n(c1-2)[B-](F)(F)[N+]1=C(c2ccc(C)cc2)C(I)=C(c2ccccc2)C1=N3`, the IC50 at 3 h in [1], in data set [4] and in [7] was over 50 µM each time. In addition, the fold change (FC) in data set [2] was determined as 0.25. The Activity in data set [3] was found to be 110000 M⁻¹ cm⁻¹; in data set [5], 709 nm; in data set [6], 682 nm. Besides, the IC50 in the data set on SW480 was found to be 0.66 µM; in the data set with HeLa, 0.11 µM; in the data set on MCF7 it was 0.41 µM.
As for `Cc1ccc(C2=[N+]3C(=Nc4c(-c5ccccc5)c(I)c(-c5ccc(C)s5)n4[B-]3(F)F)C(c3ccccc3)=C2I)s1`, the IC50 at 3 h in data set [1], in data set [4] and in [7] was over 50 µM in each case. For the same compound, the fold change (FC) in data set [2] stood at 0.36. The Activity in [3] was 91300 M⁻¹ cm⁻¹; in data set [5], 768 nm; in data set [6] it was 732 nm. In addition, the figures for the IC50 in the data set on SW480, in the data set on HeLa and in the data set with MCF7 were over 25 µM, over 25 µM and 16.4 µM, respectively.
As to `Cc1ccc(C2=[N+]3C(=Nc4c(-c5ccccc5)cc(-c5ccc(C)s5)n4[B-]3(F)F)C(c3ccccc3)=C2I)s1`, the IC50 at 3 h in data set [1], in data set [4] and in data set [7] was over 50 µM throughout. For the same compound, the fold change (FC) in data set [2] came to 0.32. The results for the Activity in data set [3], in data set [5] and in [6] were 71700 M⁻¹ cm⁻¹, 766 nm and 732 nm, respectively. The IC50 stood at 20.6 µM with SW480, 15.6 µM in the data set with HeLa and 7.7 µM in the data set on MCF7.
With `COc1ccc2c(c1)CCc1c(-c3ccccc3)c3n(c1-2)[B-](F)(F)[N+]1=C(c2ccc(C)s2)C(I)=C(c2ccccc2)C1=N3`, the IC50 at 3 h in [1], in data set [4] and in data set [7] was over 50 µM in each case. For the same compound, in [2], the fold change (FC) came out at 0.42. The figures for the Activity in [3], in data set [5] and in [6] were 76900 M⁻¹ cm⁻¹, 756 nm and 716 nm, respectively. Moreover, the IC50 in the data set with SW480 stood at 21.4 µM; in the data set on HeLa, 12.3 µM; in the data set with MCF7, 16.6 µM.
Turning to `COc1ccc2c(c1)CCc1c(-c3ccccc3)c3n(c1-2)[B-](F)(F)[N+]1=C(c2cccs2)C(I)=C(c2ccccc2)C1=N3`, the IC50 at 3 h in data set [1], in data set [4] and in [7] was over 50 µM each time. Also, the fold change (FC) in data set [2] worked out at 0.37. Further, the Activity stood at 81500 M⁻¹ cm⁻¹ in data set [3], 740 nm in data set [5] and 695 nm in data set [6]. Also, the values for the IC50 in the data set with SW480, in the data set with HeLa and in the data set with MCF7 were 0.83 µM, 0.46 µM and 0.75 µM, respectively.
With `Cc1ccc(C2=[N+]3C(=Nc4c(-c5ccccc5)c(I)c(-c5ccc(C)cc5)n4[B-]3(F)F)C(c3ccccc3)=C2I)cc1`, the IC50 at 3 h in data set [1], in data set [4] and in data set [7] was over 50 µM each time. Further, in [2], the fold change (FC) came out at 0.28. In addition, the Activity is 92000 M⁻¹ cm⁻¹ in [3], 688 nm in data set [5] and 662 nm in data set [6]. In addition, the IC50 in the data set with SW480 was over 25 µM; with HeLa, 13.4 µM; in the data set on MCF7, 5.3 µM.
For `COc1ccc(C2=[N+]3C(=Nc4c(-c5ccccc5)c5c(n4[B-]3(F)F)-c3ccc(OC)cc3CC5)C(c3ccccc3)=C2I)cc1`, the IC50 at 3 h in data set [1], in data set [4] and in data set [7] was over 50 µM each time. In addition, the fold change (FC) in data set [2] stood at 1.2. The Activity in data set [3] turned out to be 101300 M⁻¹ cm⁻¹; in data set [5], 725 nm; in data set [6], 689 nm. Also, the IC50 was found to be 0.12 µM with SW480, 0.081 µM in the data set on HeLa and 0.14 µM with MCF7.
As for `COc1ccc2c(c1)CCc1c(-c3ccccc3)c3n(c1-2)[B-](F)(F)[N+]1=C(c2ccc(C)s2)C(Br)=C(c2ccccc2)C1=N3`, the IC50 at 3 h in data set [1], in data set [4] and in data set [7] was over 50 µM throughout. Moreover, in [2], the fold change (FC) was 0.14. Further, the results for the Activity in data set [3], in data set [5] and in data set [6] were 73700 M⁻¹ cm⁻¹, 753 nm and 714 nm, respectively. Moreover, the IC50 in the data set on SW480 was over 25 µM; in the data set with HeLa, 22.6 µM; in the data set on MCF7 it was over 25 µM.
Turning to `COc1ccc2c(c1)CCc1c(-c3ccccc3)c3n(c1-2)[B-](F)(F)[N+]1=C(c2ccc(C)cc2)C(Br)=C(c2ccccc2)C1=N3`, the IC50 at 3 h in [1], in data set [4] and in [7] was over 50 µM each time. Besides, in data set [2], the fold change (FC) is 0.14. The Activity amounted to 104400 M⁻¹ cm⁻¹ in data set [3], 709 nm in data set [5] and 682 nm in [6]. Further, the IC50 was determined as 15.6 µM with SW480, 1.2 µM in the data set with HeLa and 8.1 µM with MCF7.
As for `COc1ccc(C2=[N+]3C(=Nc4c(-c5ccccc5)c5c(n4[B-]3(F)F)-c3ccc(OC)cc3CC5)C(c3ccccc3)=C2Br)cc1`, the IC50 at 3 h in [1], in data set [4] and in data set [7] was over 50 µM each time. Besides, the fold change (FC) in data set [2] came to 0.17. The results for the Activity in data set [3], in data set [5] and in [6] were 90300 M⁻¹ cm⁻¹, 724 nm and 692 nm, respectively. For the same compound, the values for the IC50 in the data set on SW480, with HeLa and in the data set on MCF7 were 1.9 µM, 0.83 µM and 4.5 µM, respectively.
